# Compounds with a hit are over-represented: about 3.3% of the library has one in this group of screens.
# PRMT1 inh: PRMT1 methyltransferase inhibitors, primary screen, biochemical, fluorescence polarization | inhibition, % at 2.79 µM | Protein arginine N-methyltransferase 1 (Homo sapiens), Q99873 | recombinant PRMT1, activity-based probe fluorescence polarization | hit rate 1.3% among 370,000 | AID 652257, 2013;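 active = inhibition above about 21% made by adding two undisclosed values, limit read from the data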
# Target sequence (Q99873 whole entry, looked up): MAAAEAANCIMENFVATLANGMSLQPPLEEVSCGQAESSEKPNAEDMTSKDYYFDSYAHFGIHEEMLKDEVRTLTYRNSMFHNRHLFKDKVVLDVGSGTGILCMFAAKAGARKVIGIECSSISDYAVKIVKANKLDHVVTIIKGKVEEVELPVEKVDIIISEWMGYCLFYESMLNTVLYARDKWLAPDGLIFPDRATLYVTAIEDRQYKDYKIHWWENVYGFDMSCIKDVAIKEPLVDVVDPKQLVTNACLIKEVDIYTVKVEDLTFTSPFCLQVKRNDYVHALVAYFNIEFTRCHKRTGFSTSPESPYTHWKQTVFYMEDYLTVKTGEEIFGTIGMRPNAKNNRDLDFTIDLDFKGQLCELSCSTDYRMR
# mABHD4 FP: ABHD4 inhibitors, primary screen, biochemical, fluorescence polarization, mouse; inhibition, % at 8.92 µM; AID 720543, 2013; hit rate 0.54% among 370,000; purified mABHD4, FP-Rh probe fluorescence polarization; (Lyso)-N-acylphosphatidylethanolamine lipase (Mus musculus), Q8VD66;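 active = inhibition exceeding the mean over every tested compound plus 3 SD, cut at about 30% in these data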;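 note: 0% = plate median of compound wells and 100% = S159A mutant with DMSO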
#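 Assay system: mABHD4 protein; medium: HEPES pH 7.0, NaCl, Pluronic buffer; dosing: 8.92 µM, single dose; schedule: 45 min + 60 min at 25 °C; signal: FP readout, ex 525 nm / em 598 nm; read-out: normalized percent inhibition of probe labeling; repeats: single replicate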
# HTRA1 inh: HTRA1 serine protease inhibitors, primary screen, biochemical, fluorescence polarization, HTS; Q92743; recombinant HTRA1, FP-rhodamine activity-based probe; inhibition, % at 5.96 µM; hit rate 0.5% among 340,000; in the data active = inhibition above about 36%;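 note: 0% = enzyme with DMSO and 100% = wells lacking enzyme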
# rCAG RNA binder: binders of r(CAG) RNA repeats, primary screen, biochemical, fluorescence; r(CAG) RNA repeat, TO-PRO-1 dye displacement fluorescence; inhibition, % at 3 µM; hit rate 1.3% among 370,000; AID 651821, 2012;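 active = inhibition above the plate cutoff, the mean of all test compounds on that plate plus 3 SD, cut at about 35% in these data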;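 note: 0% = DMSO alone and 100% = 100 µM mitoxantrone as full dye displacement; higher means more dye released from RNA so lower well fluorescence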
# SIAE primary: human SIAE inhibitors, primary screen, biochemical, fluorescence polarization, FP-Rh probe, 1536-well HTS; SIAE FP-Rh probe binding; inhibition, % at 9.66 µM; hit rate 0.69% among 370,000;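 active = inhibition above a cutoff: mean of compounds within the control limits plus 3 SD of those, cut at about 17% in these data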;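 note: 0% = plate median of compound wells and 100% = probe without SIAE protein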
# HTRA1 inh conf: HTRA1 protease inhibitors, retest, confirmation, biochemical, fluorescence polarization; hit rate 66% among 1,600; shares compounds with HTRA1 inh; recombinant HTRA1, FP-rhodamine activity-based probe; inhibition, % at 5.96 µM; AID 540248, 2011;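 active = mean inhibition over three repeats above a set limit taken from the earlier primary screen, cut at about 37% in these data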;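 note: 0% = HTRA1 with DMSO and 100% = wells lacking HTRA1; inhibitors block probe binding so polarization drops and inhibition rises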
# rCAG binder conf: small molecules binding CAG repeat RNA – biochemical, fluorescence, confirmation | shares compounds with rCAG RNA binder | r(CAG) RNA repeat, TO-PRO-1 dye displacement fluorescence | inhibition, % at 3 µM | hit rate 70% among 4,300 | AID 652065, 2013;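 active = inhibition above a per-plate cutoff, the mean inhibition of sample wells plus 3 SD, cut at about 35% in these data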;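 note: loss of TO-PRO-1 fluorescence as compound displaces dye from 1x1 AA loop RNA; 0% = DMSO only wells and 100% = 100 µM mitoxantrone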
# DNA CAG counter: displacement of TO-PRO-1 from CAG DNA duplex, counter-screen for rCAG RNA repeat binder project, biochemical, fluorescence, TO-PRO-1 dye, d(CAG) DNA oligo. shares compounds with rCAG RNA binder. d(CAG) DNA oligo TO-PRO-1 dye displacement. inhibition, % at 3 µM. hit rate 94% among 4,300;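 active = inhibition above its plate's cutoff, the mean test-well inhibition plus 3 SD, cut at about 4.8% in these data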;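 note: 0% = DNA dye mix with DMSO and 100% = 100 µM mitoxantrone; hits displace the dye from DNA and so lower well fluorescence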
# dCAG dye DR: inhibitors of DNA CAG/GTC TO-PRO-1 complex, dose response, counter-screen for rCAG RNA repeat binder project, biochemical, fluorescence, TO-PRO-1 dye | shares compounds with rCAG RNA binder | DNA CAG/GTC duplex TO-PRO-1 dye displacement fluorescence | IC50, µM | hit rate 20% among 250; in the data active = IC50 below about 10 µM
# PRMT1 inh conf: PRMT1 methyltransferase inhibitors, confirmation, biochemical, fluorescence polarization, triplicate. hit rate 42% among 3,300. shares compounds with PRMT1 inh. AID 687036, 2013. recombinant His-PRMT1, activity-based probe fluorescence polarization. inhibition, % at 2.79 µM;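 active = mean inhibition across replicates above the hit cutoff derived for the earlier primary screen, cut at about 22% in these data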
# ABHD4 confirm: ABHD4 inhibitors, retest, confirmation, biochemical, fluorescence polarization, mouse. hit rate 55% among 1,800. purified mABHD4, FP-Rh probe fluorescence polarization. shares compounds with mABHD4 FP. inhibition, % at 8.92 µM;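 active = mean inhibition across replicates above the hit cutoff set in the primary screen, cut at about 30% in these data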;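 note: 0% = wild-type ABHD4 with DMSO and 100% = catalytically dead S159A mutant with DMSO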
# SIAE confirm: human SIAE inhibitors, retest, confirmation, biochemical, fluorescence polarization, FP-Rh probe, triplicate; shares compounds with SIAE primary; hit rate 13% among 2,300; SIAE FP-Rh activity-based probe; inhibition, % at 9.66 µM;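 active = mean inhibition of the replicates above the hit cutoff set in the primary screen, cut at about 17% in these data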;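 note: 0% = SIAE with DMSO and probe and 100% = probe without SIAE; inhibitors lower polarization as more probe stays unbound to SIAE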
# * hit, by the source's call; i = inactive; . = no result given.
SMILES,PRMT1 inh,mABHD4 FP,HTRA1 inh,rCAG RNA binder,SIAE primary,HTRA1 inh conf,rCAG binder conf,DNA CAG counter,ABHD4 confirm,SIAE confirm,others
Cn1cc(C(=O)N/N=C/c2c(O)ccc3ccccc23)ccc1=O,-3,31*,62*,7,30*,42*,.,.,30*,9,
Cc1ccc(/C=C2\SC(=S)N(c3c(C)n(C)n(-c4ccccc4)c3=O)C2=O)cc1,0,4,-12,-2,0,.,.,.,.,.,
O=C(O)c1cccc(S(=O)(=O)Nc2ccc(-c3ccccc3)cc2)c1,-6,8,-10,17,-6,.,.,.,.,.,
O=[N+]([O-])c1cc([N+](=O)[O-])c2c(=Nc3ccccc3)n(-c3ccccc3)n(O)c2c1,7,55*,42*,33,25*,48*,.,.,48*,11,
COc1ccc(OC)c(C2C(C#N)=C(N)Oc3c2c(C)nn3-c2cccc(Cl)c2)c1 (stereo unspecified),5,22,11,20,10,.,.,.,.,.,
CC1(C(=O)NS(=O)(=O)c2cccc(Cl)c2)CCN1C(=O)c1ccccc1 (stereo unspecified),-1,-1,.,2,-3,.,.,.,.,.,
Oc1c(Br)cc(Br)cc1/C=N/NC(=S)N[C@H]1CC2C=CC1C2 (stereo partly specified),-5,38*,57*,74*,24*,63*,66*,29*,43*,24*,dCAG dye DR=i
CCCCCn1c(CN2CCN(C(=O)OCC)CC2)nc2c1c(=O)n(C)c(=O)n2C,0,7,1,-10,0,.,.,.,.,.,
COc1cc(/C=C/c2ccc3c(Br)cc(Br)c(O)c3n2)ccc1O,-1,0,44*,39*,28*,31,39*,20*,.,-5,
CC1(C)N=C(SCC(=O)Nc2ccc(Cl)cc2)C(c2ccccc2)=N1,7,-10,-16,-6,-1,.,.,.,.,.,
Fc1cccc(NC(=S)NNc2c3ccccc3nc3ccccc23)c1,1,28,36*,22,39*,29,.,.,.,9,
C/C(=N\Nc1nc2c(s1)CCCC2)c1ccc(Cl)cc1,7,32*,54*,8,11,14,.,.,50*,.,
N#C/C(=C/c1ccc(N2CCCCC2)o1)C(=O)Nc1ccc2ccccc2c1,-25,14,37*,-22,21*,40*,.,.,.,3,
